The species entered for assay [1] is Rattus norvegicus. Kind of assay: Relaxant potency in rat aorta. Type of assay: functional. The procedure, abridged:
(§1)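 Aortic rings (5 mm wide) were denuded of endothelium, confirmed by the absence of a dilator response to 1 mmol/L acetylcholine. Tracheal strips were cut through the ring opposite the muscle layer. Tissues were mounted in 7-mL baths for isometric force recording. Once contraction was stable, cumulative concentration–effect curves were run. Compounds came from 10^-2 M DMSO stocks diluted in water, with final bath DMSO at most 2%.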

For assay [2], the species on record is Rattus norvegicus. Kind of assay: Relaxant potency in rat trachea. The assay is classed as functional. The essentials: as §1

This note sets out measurements from ChEMBL document CHEMBL1132616, “6-Substituted benzopyrans as potassium channel activators: synthesis, vasodilator properties, and multivariate analysis” (1999).

Each structure is given as a SMILES string.

For `CC1(C)C=C(n2ccccc2=O)c2cc(C(=O)c3ccccc3F)ccc2O1`, the entries for the “Log 1/C” value in the assay listed under Rattus norvegicus [1] and in the assay listed under Rattus norvegicus [2] were 7.08 and 6.34, respectively.

Turning to `CC1(C)C=C(n2ccccc2=O)c2cc(C(=O)c3ccc([N+](=O)[O-])cc3)ccc2O1`, the “Log 1/C” value in the assay listed under Rattus norvegicus [1] is listed as 6.2; in the assay listed under Rattus norvegicus [2], 6.09.

Consider `CC1(C)C=C(n2ccccc2=O)c2cc(C(=N)S)ccc2O1`, for which the figures for the “Log 1/C” value in the assay filed under Rattus norvegicus [1] and in the assay listed under Rattus norvegicus [2] were 6.21 and 5.96, respectively.

As to `CC1(C)C=C(n2ccccc2=O)c2cc(OC(=O)Nc3ccccc3C(F)(F)F)ccc2O1`, the “Log 1/C” value turned out to be 5.58 in the assay filed under Rattus norvegicus [1] and 5.19 in the assay listed under Rattus norvegicus [2].

Turning to `CC1(C)C=C(n2ccccc2=O)c2cc(C(=O)c3ccccc3[N+](=O)[O-])ccc2O1`, the “Log 1/C” value in the assay listed under Rattus norvegicus [1] was 6.17; in the assay filed under Rattus norvegicus [2], 5.64.

As for `CCC(=O)c1ccc2c(c1)C(n1ccccc1=O)=CC(C)(C)O2`, the “Log 1/C” value in the assay filed under Rattus norvegicus [1] is recorded as 6.63; in the assay filed under Rattus norvegicus [2], 5.85.

On to `CC1(C)C=C(n2ccccc2=O)c2ccccc2O1`, for which the “Log 1/C” value in the assay listed under Rattus norvegicus [1] came to 5.43; in the assay filed under Rattus norvegicus [2], 5.05.

In the case of `CC1(C)C=C(n2ccccc2=O)c2cc(C(=N)NO)ccc2O1`, the “Log 1/C” value in the assay filed under Rattus norvegicus [1] was determined as 5.99; in the assay listed under Rattus norvegicus [2], 5.51.

As for `CC1(C)C=C(n2ccccc2=O)c2cc(C=C(C#N)C#N)ccc2O1`, the “Log 1/C” value in the assay filed under Rattus norvegicus [1] came out at 6.95; in the assay filed under Rattus norvegicus [2] it was 6.3.

Consider `CC1(C)C=C(n2ccccc2=O)c2cc(C(=O)c3ccccc3)ccc2O1`, for which the “Log 1/C” value was determined as 6.61 in the assay filed under Rattus norvegicus [1] and 6.21 in the assay listed under Rattus norvegicus [2].

`COc1ccc2c(c1)C(n1ccccc1=O)=CC(C)(C)O2`: the results for the “Log 1/C” value in the assay listed under Rattus norvegicus [1] and in the assay filed under Rattus norvegicus [2] were 6.55 and 5.99, respectively.

`CC1(C)C=C(n2ccccc2=O)c2cc(C(F)(F)F)ccc2O1`: the entries for the “Log 1/C” value in the assay filed under Rattus norvegicus [1] and in the assay filed under Rattus norvegicus [2] were 7.61 and 7.37, respectively.

`CC1(C)C=C(n2ccccc2=O)c2cc(OS(=O)(=O)F)ccc2O1`: the entries for the “Log 1/C” value in the assay listed under Rattus norvegicus [1] and in the assay filed under Rattus norvegicus [2] were 7.95 and 7.22, respectively.

On to `CC1(C)C=C(n2ccccc2=O)c2cc(OC(=O)Nc3ccc(C(F)(F)F)cc3)ccc2O1`, for which the “Log 1/C” value in the assay filed under Rattus norvegicus [1] came out at 5.1; in the assay filed under Rattus norvegicus [2], 4.54.

Consider `CC1(C)C=C(n2ccccc2=O)c2cc(OC(=O)Nc3ccccc3)ccc2O1`, for which the “Log 1/C” value in the assay filed under Rattus norvegicus [1] was found to be 5.3; in the assay listed under Rattus norvegicus [2] it was 4.89.

For the compound `CC1(C)C=C(n2ccccc2=O)c2cc(OCC(=O)c3ccccc3)ccc2O1`, the “Log 1/C” value in the assay listed under Rattus norvegicus [1] turned out to be 5.05; in the assay filed under Rattus norvegicus [2], 4.69.

Turning to `CC1(C)C=C(n2ccccc2=O)c2cc(C(=O)c3ccco3)ccc2O1`, the “Log 1/C” value in the assay listed under Rattus norvegicus [1] was 6.49; in the assay filed under Rattus norvegicus [2], 5.92.

Take `CC1(C)C=C(n2ccccc2=O)c2cc(OC(=O)Nc3ccc(F)cc3)ccc2O1`: the “Log 1/C” value in the assay filed under Rattus norvegicus [1] was 5.3; in the assay listed under Rattus norvegicus [2], 4.37.

For `CC1(C)C=C(n2ccccc2=O)c2cc(C#N)ccc2O1` [BIMAKALIM], the “Log 1/C” value in the assay listed under Rattus norvegicus [1] is on record as 7.67; in the assay filed under Rattus norvegicus [2], 7.1.

In the case of `CC1(C)C=C(n2ccccc2=O)c2cc(OC(=O)Nc3ccccc3F)ccc2O1`, the “Log 1/C” value amounted to 5.38 in the assay filed under Rattus norvegicus [1] and 4.22 in the assay listed under Rattus norvegicus [2].

With `CC(=O)Oc1ccc2c(c1)C(n1ccccc1=O)=CC(C)(C)O2`, the “Log 1/C” value is 5.6 in the assay filed under Rattus norvegicus [1] and 4.97 in the assay listed under Rattus norvegicus [2].

On to `CC1(C)C=C(n2ccccc2=O)c2cc(OCC(=O)c3ccc(F)cc3)ccc2O1`, for which the “Log 1/C” value in the assay listed under Rattus norvegicus [1] is reported as 4.63; in the assay listed under Rattus norvegicus [2], 4.77.

For the compound `CC1(C)C=C(n2ccccc2=O)c2cc(O)ccc2O1`, the “Log 1/C” value in the assay filed under Rattus norvegicus [1] turned out to be 5.44; in the assay filed under Rattus norvegicus [2], 5.31.

`CC1(C)C=C(n2ccccc2=O)c2cc(C(=O)c3ccc(O)cc3)ccc2O1`: the “Log 1/C” value in the assay filed under Rattus norvegicus [1] is 6.65; in the assay listed under Rattus norvegicus [2], 5.87.

Consider `CC1(C)C=C(n2ccccc2=O)c2cc(C=O)ccc2O1`, for which the results for the “Log 1/C” value in the assay filed under Rattus norvegicus [1] and in the assay filed under Rattus norvegicus [2] were 6.91 and 6.14, respectively.

With `CC1(C)C=C(n2ccccc2=O)c2cc(-c3ccncc3)ccc2O1`, the “Log 1/C” value in the assay listed under Rattus norvegicus [1] was 6.68; in the assay filed under Rattus norvegicus [2], 6.32.

`COc1ccc(C(=O)c2ccc3c(c2)C(n2ccccc2=O)=CC(C)(C)O3)cc1`: the “Log 1/C” value came out at 6.15 in the assay filed under Rattus norvegicus [1] and 5.72 in the assay filed under Rattus norvegicus [2].

For `CC1(C)C=C(n2ccccc2=O)c2cc(C(=O)c3c(F)cccc3F)ccc2O1`, the entries for the “Log 1/C” value in the assay filed under Rattus norvegicus [1] and in the assay listed under Rattus norvegicus [2] were 6.97 and 5.99, respectively.

As to `Cc1ccc(C)n1-c1ccc2c(c1)C(n1ccccc1=O)=CC(C)(C)O2`, the “Log 1/C” value is 7.27 in the assay listed under Rattus norvegicus [1] and 6.78 in the assay listed under Rattus norvegicus [2].

With `CC1(C)C=C(n2ccccc2=O)c2cc(Br)ccc2O1`, the results for the “Log 1/C” value in the assay filed under Rattus norvegicus [1] and in the assay listed under Rattus norvegicus [2] were 7.84 and 7.53, respectively.

As to `CC1(C)C=C(n2ccccc2=O)c2cc(C(=O)c3cccs3)ccc2O1`, the “Log 1/C” value in the assay listed under Rattus norvegicus [1] is listed as 6.4; in the assay listed under Rattus norvegicus [2] it was 5.84.

Consider `CC(=O)c1ccc2c(c1)C(n1ccccc1=O)=CC(C)(C)O2`, for which the results for the “Log 1/C” value in the assay filed under Rattus norvegicus [1] and in the assay filed under Rattus norvegicus [2] were 7.37 and 6.65, respectively.

For the compound `CC1(C)C=C(n2ccccc2=O)c2cc(C(=O)c3ccccc3C(F)(F)F)ccc2O1`, the results for the “Log 1/C” value in the assay listed under Rattus norvegicus [1] and in the assay listed under Rattus norvegicus [2] were 6.76 and 5.78, respectively.

For `Cc1ccccc1C(=O)c1ccc2c(c1)C(n1ccccc1=O)=CC(C)(C)O2`, the entries for the “Log 1/C” value in the assay filed under Rattus norvegicus [1] and in the assay filed under Rattus norvegicus [2] were 6.83 and 6.25, respectively.
